pKi: −log10 of the molar value. Read-outs that look alike come from different tables or passages of the source.
Tests used:
SP1–7 binding site [1] = details: rat spinal cord membranes preparation; cited from earlier work
SP1–7 binding site [2] = test: Dynamic PET imaging, blocking experiments; format: in vivo, Wistar rats
In short: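 Healthy male Wistar rats (200–320 g) under isoflurane (3% induction, 1–2.5% maintenance, in oxygen). A 5 min CT or 15 min MRI preceded the i.v. tail-vein tracer bolus and a 60 min dynamic PET scan. Blockers were SP1–7 (5% DMSO in saline), 185 nmol·kg–1 i.p. 15 min before, or the unlabeled tracer analogue (20% EtOH in saline), 3 μmol·kg–1 slow i.v. 3 or 20 min before. Read-out was manual brain/spinal cord ROI SUV ± SD.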

SP1–7 binding site [3] = details: read-out: binding; rat ventral tegmental area; cited from earlier work
[4] = mouse plasma; cited from earlier work
Caco-2 cell monolayer = details: cited from earlier work
[5] = self-blocking, i.v. 3 μmol·kg^–1, 3 min prior to tracer
[6] = blocker i.p. 185 nmol·kg^–1, 15 min prior to tracer

**Q.** With NC(=O)[C@H](Cc1ccccc1)NC(=O)OCc1ccccc1 [compound 1, (S)-Benzyl (1-Amino-1-oxo-3-phenylpropan-2-yl)carbamate] as the compound, how does the pKi (SP1–7 binding site [1]) read?
**A.** Its pKi is 8.28.

**Q.** What about the “blocking of [^11C]1 brain uptake” value (SP1–7 binding site [2]; blocker i.v. 3 μmol·kg^–1, 20 min prior to tracer) of the same compound?
**A.** Its value is “did not block brain uptake”.

**Q.** And the “blocking of [^11C]1 spinal cord uptake” value (SP1–7 binding site [2]; self-blocking, 3 or 20 min prior to tracer injection)?
**A.** The value was “did not show any blocking”.

**Q.** Which results are given for NC(=O)[C@@H](Cc1ccccc1)NC(=O)OCc1ccccc1 [compound 2, (R)-Benzyl (1-Amino-1-oxo-3-phenylpropan-2-yl)carbamate]?
**A.** blocking of [^11C]2 brain uptake (SP1–7 binding site [2]; [5]): did not show any blocking effect; blocking of [^11C]2 spinal cord uptake (SP1–7 binding site [2]; [5]): did not show any blocking effect

**Q.** With “H-Arg-Pro-Lys-Pro-Gln-Gln-Phe-OH (H-RPKPQQF-OH) [SP1–7]” as the compound, how does the pKi (SP1–7 binding site [3]) read?
**A.** The pKi was 8.41.

**Q.** And the in vitro half-life [4]?
**A.** Its in vitro half-life is 4.4 min.

**Q.** And the “blocking of [^11C]1 brain uptake” value (SP1–7 binding site [2]; [6])?
**A.** Its value is “did not block brain uptake”.

**Q.** What about the “blocking of [^11C]1 spinal cord uptake” value (SP1–7 binding site [2]; [6]) of the same compound?
**A.** The value was “moderate blocking”.

**Q.** And the permeability (Caco-2 cell monolayer)?
**A.** The permeability was “failed to display any measurable permeability”.

— publication PMC6220361 (Molecular Pharmaceutics, 2018)
